We go through 13 compounds from article PMC5708124 (Nature microbiology, 2017).

Read-outs that look alike come from different tables or passages of the source. Bounds are passed on as bounds.

The subject of series [1] is PfMDR1 mutant lines versus parental ABS parasites (Dd2-B2, FCB). Description: Drug susceptibility profiling of HHQ-resistant lines in ABS parasites. The conditions noted are these: for changes in susceptibility: all three lines: PfMDR1^edF1072L, PfMDR1^selY290F; for susceptibility in GNF-Pf-5668-3C4D2 compared to PfMDR1^edF1072L: i.e. higher IC50 values; for fold increased susceptibility compared to wild-type Dd2-B2: GNF-Pf-5668-3C4D2 line (four pfmdr1 copies + F1072L (AB 69%)). The class given is cell-based, Plasmodium falciparum.

The test system of series [2] is P. berghei ANKA MRA868 GAMs, Anopheles stephensi mosquitoes. Description: In vivo transmission-blocking effect. More on the design: species or system P. berghei in CD-1 mice. The conditions noted are these: mice given two doses 12 h apart: 100 mg/kg GNF compounds, 30 mg/kg DHA.
Series [3] concerns 3D7 (drug-sensitive) ABS parasites. Description: Imaging-based asexual blood stage high-throughput assay. The class given is cell-based, Plasmodium falciparum. The conditions noted are these: read-out: ABS IC50; drug-sensitive 3D7, 72 h. The method in brief:
(§1)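 Sorbitol-synchronized parasites were seeded at 2% parasitemia and 0.3% Hct and exposed to test compound for 72 h at 37°C in 5% O₂/5% CO₂/90% N₂. Cells were then permeabilized with 0.01% Triton X-100, 0.001% saponin and 5 mM EDTA, and stained with 0.5 μg/mL DAPI for at least 6 h at room temperature in the dark. Confocal imaging used 405 nm excitation. Parasites were counted from spot size and intensity. Two independent cultures.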

Series [4] relates to NITD609-R^Dd2 clone #2 (PfATP4 mutant line). The description is as above. The settings on record: read-out: ABS IC50, 72 h. The class given is cell-based, Plasmodium falciparum. Put shortly:
as §1

A further series relates to male GAM exflagellation. The series can be described thus: Male GAM exflagellation of GAM cultures used for membrane feeding. In kind it is cell-based, Plasmodium falciparum. The settings on record: GAM cultures exposed at 3x late-stage IC50.
Series [5] relates to NF54^Pfs16 early-stage GAMs. Description: Luciferase-based early-stage gametocyte inhibition assay. The class given is cell-based, Plasmodium falciparum. The settings on record: in words. The method in brief: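 Gametocytes on day 1 of gametocytogenesis were set at 10% parasitemia and 0.5% Hct. They were kept in medium with 50 mM N-acetyl-D-glucosamine, refreshed daily. Compound was added at 0.4% DMSO final. Controls were DMSO (0% inhibition) and 5 μM puromycin (100% inhibition). After 72 h at 37°C in 5% O₂/5% CO₂/90% N₂, Steadylite was added, followed by 60 min lysis at room temperature and a luminescence read. Potency used serial dilutions up to 40 μM, three per log, on two independent occasions.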

Series [6] deals with HEK293 human embryonic kidney cell line. The series can be described thus: HEK293 cytotoxicity. In kind it is cell-based. The settings on record: at 40 μM, 72 h. Put shortly: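 Cells were grown in DMEM with 10% fetal calf serum and seeded at 2,000 cells/well, then left overnight at 37°C in 5% CO₂ to adhere. Test compound was added as a serial dilution with a maximum of 40 μM, at 0.4% DMSO final, for 72 h. Medium was then replaced with serum-free DMEM containing 44 μM resazurin for 4–6 h. Fluorescence was read at 530/595 nm. Two biological replicates.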

For series [7], the system named is compound-exposed Pf GAMs in Anopheles stephensi mosquitoes. The series can be described thus: Membrane-feeding assay with A. stephensi mosquitoes. The class given is in vivo, Plasmodium falciparum. Put shortly:
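Day-12 gametocytes were treated 3 days at 1x or 3x their late-stage IC50, with compound refreshed daily, then held 4 days without compound. Controls were 0.25% DMSO and methylene blue at 3x. Stage V cultures (50% Hct, 0.01–0.16% parasitemia) were membrane-fed for 30 min to A. stephensi, kept at 26°C and 78% RH. Midguts were dissected on day 7–8, stained with mercurochrome and oocysts counted blind. Prevalence is the percentage of mosquitoes with at least one oocyst.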

Series [8] has as its system male gametes from stage V GAMs. The series can be described thus: Dual gamete formation assay, male gamete formation. In kind it is cell-based, Plasmodium falciparum. The settings on record: for IC50: Plasmodium falciparum, 24 h.
In series [9] the test system is NF54^Pfs16 late-stage GAMs. The series can be described thus: Image-based late-stage gametocyte inhibition assay. The class given is cell-based, Plasmodium falciparum. The settings on record: in words. The method in brief:
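Day-8 stage IV gametocytes were MACS-purified and set at 10% parasitemia and 0.1% Hct, with 0.4% DMSO final. They were incubated 72 h at 37°C in 5% O₂/5% CO₂/90% N₂, then stained overnight with MitoTracker Red CM-H₂XRos. Confocal imaging counted viable mature gametocytes per imaged area; 5 μM puromycin was the control. Screening used 2 μM in triplicate. Potency used serial dilutions up to 40 μM, three per log, on two independent occasions.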

In series [10] the test system is Dd2 (multidrug-resistant) ABS parasites. The series can be described thus: Imaging-based asexual blood stage high-throughput assay. The settings on record: read-out: ABS IC50; multidrug-resistant Dd2, 72 h. The class given is cell-based, Plasmodium falciparum.
In series [11] the test system is female gametes from stage V GAMs. The series can be described thus: Dual gamete formation assay, female gamete formation. The class given is cell-based, Plasmodium falciparum. The settings on record: for IC50: Plasmodium falciparum, 24 h.
Series [12] has as its system cultured P. berghei liver-stage parasites. The settings on record: cited from earlier work.
Series [13] concerns PfMDR1^selY290F parasites. The series can be described thus: Heme fractionation assay. In kind it is cell-based, Plasmodium falciparum. The conditions noted are these: MQ with increasing concentrations; LMF at 1–2′ IC50. Put shortly:
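Early ring-stage, sorbitol-synchronized parasites were exposed to test compound at 0.1, 0.25, 0.5, 1 and 2x the ABS IC50. Heme species were fractionated and normalized to the number of cells analyzed, counted by flow cytometry of an aliquot. Significance was tested by two-tailed t-tests.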

The subject of another series is Dd2-B2 parasites. Description: Heme fractionation assay. In kind it is cell-based, Plasmodium falciparum. The conditions noted are these: for heme fractionation effect compared to untreated controls: 0.1 to 2′ IC50.
The test system of another series is Dd2-B2 late rings. The series can be described thus: Hb endocytosis by Western blot. The class given is cell-based, Plasmodium falciparum. The settings on record: 5′ the IC50 for 5 h, normalized to DMSO control. Put shortly:
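Sorbitol-synchronized parasites were exposed to test compound at 5x IC50 for 5 h, starting at the late ring stage. Lysates were blotted to nitrocellulose and probed overnight at 4°C with rabbit anti-human Hb (1:5,000) and anti-β-actin (1:2,000). Detection was by ECL. Hb band intensities were normalized to β-actin and compared with untreated controls. Repeated on 3–4 independent occasions.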

Where [14] appears, read: PfMDR1^selY290F (GNF-Pf-5660-2B6H1).

The term IC50 denotes the point on the concentration scale where inhibition reaches its midpoint.

With `CCN(CC)CCCC(C)Nc1ccnc2cc(Cl)ccc12` (stereo not shown) [CQ, chloroquine], the changes in susceptibility entry in [1] (PfMDR1^edS1075I) is given as “no changes”.
Regarding `C[C@H]1[C@@H](O)O[C@@H]2O[C@@]3(C)CC[C@H]4[C@H](C)CC[C@@H]1[C@@]24OO3` [DHA, dihydroartemisinin, reference compound], in series [1] (all three mutations (F1072L, S1075I, Y290F)), the “fold increased susceptibility versus Dd2-B2” value was ~ 1.6 fold. Moreover, in series [2], the “reduction in oocyst burden” value came to 75% and the “reduction in the number of infected mosquitoes” value is 65%.
For the compound `CC(C)(C)c1ccc(O)c(CNC2CCCCC2)c1` [GNF-Pf-5310], the IC50 in series [3], in series [4] and in series [10] was below 0.025 µM each time. Moreover, in the series with male GAM exflagellation, the “reduction in male GAM exflagellation rates” value is “no effect”. Besides, the early-stage gametocytocidal activity result in series [5] is given as “potent”. Besides, the “inhibition of HEK293 cells” value in [6] is below 50%. Moreover, the “reduction in oocyst density per infected mosquito midgut” value in series [7] (GAMs pre-treated at 3x late-stage IC50) was 73%. Moreover, the “reduction in infection prevalence (percentage of infected mosquitoes)” value in [7] (GAMs pre-treated at 3x late-stage IC50, 3 days, then 4 days without compound) is on record as “no reduction”. Moreover, the “activity on male gametes / exflagellation” value in [8] (in words) was “no activity”. Besides, in series [9], the late-stage gametocytocidal activity result is recorded as “potent”. Besides, in series [11] (in words), the “activity on female gamete formation” value is listed as “no activity”.
As to `COc1ccc(C2CC(=O)C3=C(C2)NC(C)=C(C(=O)OC(C)C)C3c2ccccc2C)cc1OC` (stereo not shown) [GNF-Pf-5640], the IC50 in series [3], in series [4] and in series [10] was below 0.025 µM in each case. For the same compound, the “fold increase in IC50 compared to parental Dd2-B2” value in series [1] (GNF-Pf-5640-selected clone 2C4C3, PfMDR1 S1075I) was determined as 77 fold; in series [1] (GNF-Pf-5640-selected clone 3H9C7, PfMDR1 Y290F), 79 fold. Further, the early-stage gametocytocidal activity entry in series [5] was “potent”. Moreover, in series [6], the “inhibition of HEK293 cells” value is given as below 50%. Besides, the “activity against liver-stage parasites” value in [12] was “inactive”. The late-stage gametocytocidal activity entry in series [9] is reported as “potent”.
As to `CCCCN(CCCC)CC(O)c1cc(Cl)cc2c1-c1ccc(Cl)cc1/C2=C/c1ccc(Cl)cc1` (stereo not shown) [LMF, Lumefantrine], the “Hz and total heme iron levels” value in [13] is given as “reduction”. In addition, the “fold higher susceptibility versus Dd2-B2” value in [1] (PfMDR1^edF1072L) is given as 3.1 fold; in series [1] (setting [14]), 1.9 fold. Also, the “fold increased susceptibility versus Dd2-B2” value in [1] (PfMDR1^edS1075I) is “unchanged”. The “susceptibility in GNF-Pf-5668-3C4D2 compared to PfMDR1^edF1072L” value (“susceptibility … compared to PfMDR1^edF1072L” below) in series [1] is given as “decreased susceptibility”. In the series with Dd2-B2 parasites, the “heme fractionation effect compared to untreated controls” value was “little or no effect”. Moreover, the “reduction of Hb levels within parasites” value with Dd2-B2 late rings is “no significant changes”.
As to `OC(c1cc(C(F)(F)F)nc2c(C(F)(F)F)cccc12)C1CCCCN1` (stereo not shown) [MQ, mefloquine], the “Hz and total heme iron levels” value in series [13] is given as “reductions”. In series [1], the “fold increased susceptibility compared to wild-type Dd2-B2” value stood at 1.4 fold and the “susceptibility … compared to PfMDR1^edF1072L” value is “decreased susceptibility”. Moreover, the “fold higher susceptibility versus Dd2-B2” value in series [1] (PfMDR1^edF1072L) is 3.6 fold. In series [1] (PfMDR1^edS1075I), the “fold increased susceptibility versus Dd2-B2” value is reported as 1.4 fold. In addition, in series [1] (setting [14]), the “fold higher susceptibility versus Dd2-B2” value came to 2.0 fold. The “heme fractionation effect compared to untreated controls” value in the series on Dd2-B2 parasites was “little or no effect”. Also, in the series with Dd2-B2 parasites (2′ the IC50), the “fold decrease in Hz levels” value worked out at 1.6 fold. Moreover, the “reduction of Hb levels within parasites” value in the series with Dd2-B2 late rings is reported as “no significant changes”.
Take `CN(C)c1ccc2nc3ccc(=[N+](C)C)cc-3sc2c1` [Methylene Blue, methylene blue]: the transmission-blocking activity result in series [7] (positive control at 3′ the GAM IC50, in words) is given as “maximal”. The IC50 in [8] (read-out: Mean IC50 (lower 95% CI - upper 95% CI) Male carry-over) was 0.0615 µM; in series [8] (read-out: Mean IC50 (lower 95% CI - upper 95% CI) Male wash-out) it was 0.147 µM; in series [11] (read-out: Mean IC50 (lower 95% CI - upper 95% CI) Female carry-over), 0.162 µM; in series [11] (read-out: Mean IC50 (lower 95% CI - upper 95% CI) Female wash-out), 0.846 µM.
As to `C=C[C@H]1C[N@@]2CC[C@H]1C[C@H]2[C@H](O)c1ccnc2ccc(OC)cc12` [QN, quinine], in [1], the “fold increased susceptibility compared to wild-type Dd2-B2” value is on record as 1.7 fold and the “susceptibility … compared to PfMDR1^edF1072L” value is given as “decreased susceptibility”. Moreover, the “fold higher susceptibility versus Dd2-B2” value in series [1] (PfMDR1^edF1072L) is reported as 3.6 fold. In series [1] (PfMDR1^edS1075I), the “fold increased susceptibility versus Dd2-B2” value came to 5.1 fold. Besides, in [1] (setting [14]), the “fold higher susceptibility versus Dd2-B2” value is given as 3.7 fold.
As for `CC1(C)N=C(N)N=C(N)N1OCCCOc1cc(Cl)c(Cl)cc1Cl` [WR99210], in the series with Dd2-B2 late rings, the “reduction of Hb levels within parasites” value was “no significant changes”.
Regarding `CCNCc1cc(Nc2ccnc3cc(Cl)ccc23)ccc1O` [md-ADQ, md-amodiaquine], the changes in susceptibility result in series [1] (PfMDR1^edS1075I) is listed as “no changes”.
In the case of `CCNCCCC(C)Nc1ccnc2cc(Cl)ccc12` (stereo not shown) [md-CQ, monodesethyl-CQ], in [1] (PfMDR1^edS1075I), the changes in susceptibility result is on record as “no changes”.
For the compound `Clc1ccc2c(N3CCN(CCCN4CCN(c5ccnc6cc(Cl)ccc56)CC4)CC3)ccnc2c1` [piperaquine], in series [1] (PfMDR1^edS1075I), the changes in susceptibility entry was “no changes”.
On to ferroquine, for which, in series [1] (PfMDR1^edS1075I), the changes in susceptibility result is “no changes”.
